Columns and labels:
Rattus norvegicus = experiment: Antiinflammatory activity in po dosed Donryu rat assessed as inhibition of carrageenan-induced paw edema; type: functional; conditions: read-out: ID50 (the source's name)
In short: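 Male Donryu rats weighing 130–160 g. Carrageenan was used to induce paw edema. ID50 was read from a regression line fitted by least squares, with 95% fiducial limits calculated by Filler's equation.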

[1] = Therapeutic index, ratio of UD50 for ulcerogenicity in po dosed Donryu rat assessed as gastric lesion to ID50 for antiinflammatory activity in po dosed Donryu rat assessed as inhibition of carrageenan-induced paw edema; type: organism-based, Stomach; conditions: in vivo, read-out: TI
[2] = Toxicity in po dosed Donryu rat assessed as mortality; type: organism-based; conditions: in vivo
In short: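 Acute toxicity was tested in male Donryu rats weighing 130–160 g, with mortality as the end point.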

[3] = Ulcerogenicity in po dosed Donryu rat assessed as gastric lesion; type: toxicity, organism-based, Stomach; conditions: in vivo, read-out: UD50 (the source's name)
In short: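 Male Donryu rats weighing 130–160 g. Gastric lesions were induced and then examined.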

[4] = Therapeutic index, ratio of LD50 for po dosed Donryu rat assessed as mortality to ID50 for antiinflammatory activity in po dosed Donryu rat assessed as inhibition of carrageenan-induced paw edema; type: organism-based; conditions: in vivo, read-out: TI

`O=C(O)Cc1ccc2c(c1)C(=O)c1sccc1CO2` gave an ED50 (Rattus norvegicus) of 75.1 µmol/kg.
Work on `O=C(O)Cc1ccc2c(c1)SCc1sccc1C2=O` yielded an ED50 (Rattus norvegicus) of 40 µmol/kg.
`CC(CO)c1ccc2c(c1)C(=O)c1ccccc1CO2` (stereo unspecified) gave an ED50 (Rattus norvegicus) of 28.3 µmol/kg.
With `CC(CO)c1ccc2c(c1)OCc1ccccc1C2=O` (stereo unspecified) the ED50 (Rattus norvegicus) was 6 µmol/kg.
`O=C(O)c1ccc2c(c1)C(=O)c1ccccc1CO2` gave an ED50 (Rattus norvegicus) of over 70.8 µmol/kg.
In the case of `O=C(O)c1ccc2c(c1)OCc1ccccc1C2=O`, the ED50 (Rattus norvegicus) is reported as over 70.8 µmol/kg.
With `O=C1c2ccccc2COc2ccc(-c3nnn[nH]3)cc21` the ED50 (Rattus norvegicus) was over 64.7 µmol/kg.
`O=C1c2ccccc2COc2cc(-c3nnn[nH]3)ccc21` showed an ED50 (Rattus norvegicus) of over 64.7 µmol/kg.
In the case of `O=C1c2ccccc2COc2ccc(Cc3nnn[nH]3)cc21`, the ED50 (Rattus norvegicus) is reported as over 61.6 µmol/kg.
For `O=C1c2ccccc2COc2cc(Cc3nnn[nH]3)ccc21`, the ED50 (Rattus norvegicus) was over 61.6 µmol/kg.
In the case of `CC(=O)/C=C/c1ccc2c(c1)C(=O)c1ccccc1CO2`, the ED50 (Rattus norvegicus) is reported as over 162 µmol/kg.
Work on `CC(=O)/C=C/c1ccc2c(c1)OCc1ccccc1C2=O` yielded an ED50 (Rattus norvegicus) of over 162 µmol/kg.
Molecule `COc1ccc(C(=O)/C=C/c2ccc3c(c2)C(=O)c2ccccc2CO3)cc1` has an ED50 (Rattus norvegicus) of over 122 µmol/kg.
For `CC(=O)CCc1ccc2c(c1)OCc1ccccc1C2=O`, the ED50 (Rattus norvegicus) was 96.7 µmol/kg.
For `CCN(CC)CCOC(=O)Cc1ccc2c(c1)C(=O)c1ccccc1CO2`, the ED50 (Rattus norvegicus) was 133 µmol/kg.
Molecule `O=C(Cc1ccc2c(c1)OCc1ccccc1C2=O)Oc1ccc(C(=O)O)cc1` has an ED50 (Rattus norvegicus) of 91.6 µmol/kg.
For `CC1(C)OCC(COC(=O)Cc2ccc3c(c2)OCc2ccccc2C3=O)O1` (stereo unspecified), the selectivity ratio [1] was 5.6, the LD50 [2] was 241 µmol/kg and the ED50 (Rattus norvegicus) was 100 µmol/kg. The TD50 [3] was 559 µmol/kg and the selectivity ratio [4] was 2.4.
Molecule `O=C(Cc1ccc2c(c1)OCc1ccccc1C2=O)OCC(O)CO` (stereo unspecified) has a selectivity ratio [1] of 8.1, an LD50 [2] of 278 µmol/kg and an ED50 (Rattus norvegicus) of 31 µmol/kg. It also gave a TD50 [3] of 252 µmol/kg and a selectivity ratio [4] of 9.
Work on `NC(=O)Cc1ccc2c(c1)C(=O)c1ccccc1CO2` yielded an ED50 (Rattus norvegicus) of over 67.4 µmol/kg.
Work on `CCOC(=O)CNC(=O)Cc1ccc2c(c1)OCc1ccccc1C2=O` yielded an ED50 (Rattus norvegicus) of over 50.9 µmol/kg.
`O=C(O)Cc1ccc2c(c1)COc1ccccc1C2=O` gave an ED50 (Rattus norvegicus) of 131 µmol/kg.
`CC(C(=O)O)c1ccc2c(c1)OCc1ccccc1C2=O` (stereo unspecified) gave an ED50 (Rattus norvegicus) of 2.7 µmol/kg.
In the case of `O=C(O)Cc1ccc2c(c1)C(O)c1ccccc1CO2` (stereo unspecified), the ED50 (Rattus norvegicus) is reported as over 66.6 µmol/kg.
`O=C(O)Cc1ccc2c(c1)Cc1ccccc1CO2` showed an ED50 (Rattus norvegicus) of 99.1 µmol/kg.
`O=C(O)Cc1ccc2c(c1)Cc1ccc(Cl)cc1CO2` showed an ED50 (Rattus norvegicus) of over 62.3 µmol/kg.
With `O=C(O)Cc1ccc2c(c1)OCc1ccccc1C2O` (stereo unspecified) the ED50 (Rattus norvegicus) was over 66.6 µmol/kg.
Work on `O=C(O)Cc1ccc2c(c1)OCc1ccccc1C2` yielded an ED50 (Rattus norvegicus) of 35 µmol/kg.
Molecule `CC(C(=O)O)c1ccc2c(c1)OCc1ccccc1C2` (stereo unspecified) has an ED50 (Rattus norvegicus) of 12.7 µmol/kg.
With `O=C(O)Cc1ccc2c(c1)OCc1ccsc1C2=O` the ED50 (Rattus norvegicus) was 61.3 µmol/kg.
`CC(C(=O)O)c1ccc2c(c1)OCc1ccsc1C2=O` (stereo unspecified) showed an ED50 (Rattus norvegicus) of 43.7 µmol/kg.
Molecule `O=C(O)Cc1ccc2c(c1)SCc1ccsc1C2=O` has an ED50 (Rattus norvegicus) of over 62 µmol/kg.
With `O=C(O)Cc1ccc2c(c1)C(=O)c1sccc1CS2` the ED50 (Rattus norvegicus) was over 62 µmol/kg.
For `O=C(O)Cc1ccc2c(c1)C(=O)c1ccccc1CO2` [ISOXEPAC], the ED50 (Rattus norvegicus) was 50 µmol/kg.
`O=C(O)Cc1ccc2c(c1)OCc1ccccc1C2=O` [OXEPINAC] showed a selectivity ratio [1] of 21.6, an LD50 [2] of 383 µmol/kg and an ED50 (Rattus norvegicus) of 12.9 µmol/kg. It also gave a TD50 [3] of 279 µmol/kg and a selectivity ratio [4] of 29.7.

From ChEMBL document CHEMBL3244427, “Nonsteroidal antiinflammatory agents. 2. Derivatives/analogues of dibenz[b,e]oxepin-3-acetic acid” (J Med Chem, 1978)
